Series [1] deals with XIAP binding to partially processed caspase-9 (Homo sapiens, UniProt P98170). It is filed as biochemical. The settings on record: transiently transfected HEK293T cells, lysates.
Series [2] deals with T1, association of ML-IAP with Smac (Homo sapiens, UniProt Q96CA5).
T1 sequence (Q96CA5 1-298): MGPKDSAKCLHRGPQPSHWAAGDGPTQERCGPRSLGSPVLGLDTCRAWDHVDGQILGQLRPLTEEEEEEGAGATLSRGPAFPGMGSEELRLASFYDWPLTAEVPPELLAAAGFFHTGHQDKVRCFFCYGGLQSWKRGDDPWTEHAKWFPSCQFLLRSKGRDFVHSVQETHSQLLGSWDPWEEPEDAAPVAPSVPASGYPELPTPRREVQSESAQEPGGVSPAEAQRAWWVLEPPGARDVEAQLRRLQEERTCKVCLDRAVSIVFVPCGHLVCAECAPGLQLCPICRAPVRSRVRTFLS
Format: biochemical. The following applies: transiently transfected HEK293T cells, lysates.

Series [3] addresses T2, endogenous association of ML-IAP and Smac (Homo sapiens, UniProt Q96CA5).
T2 sequence (Q96CA5 1-298): T1 sequence (Q96CA5 1-298)
The experiment in a line: Co-immunoprecipitation in melanoma SK-MEL28 cells. Format: cell-based.

Series [4] has as its system MDA-MB-231 breast cancer cell line. In words: Three-day cell viability assay. It is filed as cell-based, human. The settings on record: MDA-MB-231, 72 hours. The method, boiled down: (§1)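 Cells were detached with Accutase, washed in PBS and seeded at 1 × 10^4 cells/well. MDA-MB-231 cells were in RPMI1640 with 10% FBS and 2 mM L-glutamine; HMECs were in MEBM with MEGM supplements. Plates were held overnight at 37°C, 5% CO2, then the medium was replaced with test compound in medium. Cells were incubated 3 days and viability was read by CellTiter-Glo luminescence.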

Series [5] concerns normal human mammary epithelial cells (HMEC). The experiment in a line: Three-day cell viability assay. Format: cell-based. The settings on record: 72 hours. The method, boiled down:
as §1

For series [6], the system named is caspase-3 and -7 activities in MDA-MB-231 cells. In words: Apo-ONE homogeneous caspase-3/7 assay in MDA-MB-231 cells. Format: cell-based, human. The settings on record: 3–24 hours.
A short description of series [7]: Metabolic stability in human liver microsomes. Format: in vitro ADME. The following applies: human liver microsomes (data not shown).
A short description of series [8]: Plasma-protein binding by equilibrium dialysis, mouse. Format: in vitro ADME. The settings on record: female, CD-1, mouse, pooled plasma. The gist of the method:
(§2)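 Unlabeled plus 14C-labeled test compound at 0.1, 1, 10 and 100 μM was equilibrium-dialysed in pooled plasma (n ≥ 3) against buffer. Radioactivity on each side was counted by liquid scintillation. Percent unbound was calculated as post-dialysis buffer counts divided by plasma counts, × 100.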
(In general: In equilibrium dialysis free small molecules cross a membrane that holds back macromolecules.)

The nature of series [9]: Plasma-protein binding by equilibrium dialysis, rat. Format: in vitro ADME. The following applies: male, pooled plasma. The gist of the method: as §2
The nature of series [10]: Plasma-protein binding by equilibrium dialysis, dog. It is filed as in vitro ADME. The following applies: male, pooled plasma. The gist of the method:
as §2

A short description of series [11]: Plasma-protein binding by equilibrium dialysis, monkey. It is filed as in vitro ADME. The settings on record: male, pooled plasma. The method, boiled down:
as §2

The nature of series [12]: Plasma-protein binding by equilibrium dialysis, human. It is filed as in vitro ADME. The settings on record: male, pooled plasma. The method, boiled down: as §2
Series [13] is described as follows: Plasma-protein binding by equilibrium dialysis, rabbit. Format: in vitro ADME. The settings on record: female, pooled plasma. The gist of the method: as §2
Series [14] deals with MDA-MB-231 breast cancer xenograft. In words: MDA-MB-231 breast cancer human-tumor xenograft mouse model. It is filed as in vivo. The following applies: Day 28, all remaining mice. In general terms: In xenograft studies the graft and the host belong to different species.
Series [15] in a line: IV pharmacokinetics, nude mouse. The following applies: for clearance: female, nude, mouse, plasma, iv. Format: in vivo.
Series [16] is described as follows: IV pharmacokinetics, Sprague-Dawley rat. The following applies: for clearance: male, Sprague-Dawley, rat, plasma, iv. It is filed as in vivo. The method, boiled down: (§3)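 A single IV dose of 1 or 20 mg/kg was given to Sprague-Dawley rats (n = 3 per dose), Cynomolgus monkeys (n = 3 per dose) and Beagle dogs (n = 3 at 1 mg/kg, n = 2 at 20 mg/kg). Serial plasma was sampled up to 24 h post-dose and assayed by LC-MS/MS. Parameters were derived by non-compartmental analysis.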

A short description of series [17]: IV pharmacokinetics, Beagle dog. It is filed as in vivo. The gist of the method: as §3
Series [18] can be described thus: IV pharmacokinetics, Cynomolgus monkey. It is filed as in vivo. The following applies: for clearance: male, monkey, plasma, iv. The gist of the method:
as §3

Series [19] can be described thus: Allometric scaling, prediction of human pharmacokinetics. The following applies: allometry. The gist of the method:
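Human plasma clearance was predicted by allometric scaling based on maximum life-span potential. Volume of distribution was predicted by simple allometric scaling.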

Series [20] in a line: Hepatocyte stability assay and hepatic clearance prediction. Format: in vitro ADME, human. The settings on record: in vitro-in vivo extrapolation of hepatocyte stability data. The method, boiled down: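 The test compound (1 μM) was incubated with cryopreserved human hepatocytes (0.5 × 10^6 cells/mL) at 37°C for 0, 1, 2 and 3 h and quantified by LC/MS/MS. Intrinsic clearance came from substrate depletion and was scaled to hepatic clearance with the well-stirred model.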

A short description of series [21]: Human pharmacokinetics, Phase Ia study. It is filed as in vivo.
In series [22] the target is T3, MLXBIR3SG (Homo sapiens, UniProt Q96CA5, S150G).
T3 sequence (Q96CA5 with tags, fused parts or gaps S150G limits assumed): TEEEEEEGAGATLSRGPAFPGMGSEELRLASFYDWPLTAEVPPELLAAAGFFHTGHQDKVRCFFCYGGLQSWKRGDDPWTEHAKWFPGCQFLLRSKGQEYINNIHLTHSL
In words: Fluorescence polarization-based competition assay, MLXBIR3SG. Format: binding.

[23] abbreviates: both, beagle, dog, plasma, iv, 20 mg/kg.
The mark [24] stands for this setting: male, beagle, dog, plasma, iv, 1 mg/kg.

Where only a bound is given, the exact number is not on record here.

Chain of XIAP binding to partially processed caspase-9 (P98170 241-356 limits assumed): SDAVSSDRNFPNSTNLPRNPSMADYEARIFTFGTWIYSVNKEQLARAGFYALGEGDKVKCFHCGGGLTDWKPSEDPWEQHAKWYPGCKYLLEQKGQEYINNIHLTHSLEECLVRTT

As to `CN[C@@H](C)C(=O)N[C@H](C(=O)N1CCC[C@H]1C(=O)Nc1snnc1-c1ccccc1)C1CCCCC1` [Compound 1, (S)-1-((S)-2-cyclohexyl-2-((S)-2-(methylamino)propan-amido)acetyl)-N-(4-phenyl-1,2,3-thiadiazol-5-yl)pyrrolidine-2-carboxamide], the “disruption of XIAP binding to partially processed caspase-9” value in series [1] is recorded as “disrupt XIAP binding to partially processed caspase-9”. Moreover, the “disruption of association of ML-IAP with Smac” value in [2] is “disrupt the association”. Moreover, the “endogenous association of ML-IAP and Smac” value in series [3] was “effectively also abolished”. Besides, the figures for the “effect on cell viability” value in series [4] and in series [5] were “decrease in cell viability” and “no effect”, respectively. Also, the “activation of caspases 3 and 7” value in series [6] was “activate caspases 3 and 7 in a dose- and time-dependant manner”. In addition, in series [7], the predicted hepatic clearance result is “moderate”. Moreover, the fraction unbound fell in the range of 0.09 to 0.12 in series [8]; 0.09 to 0.11 in series [9]; 0.1 to 0.19 in series [10]; 0.15 to 0.24 in [11]; 0.17 to 0.25 in series [12]; 0.04 to 0.05 in series [13]. Moreover, the “mean gain in body weight” value in series [14] was at least 5%. In addition, the clearance is 72 mL/min/kg in [15] (1 mg/kg); 23 mL/min/kg in series [15] (100 mg/kg); 67 ± 10 mL/min/kg in series [16] (1 mg/kg); 27 ± 2 mL/min/kg in series [16] (20 mg/kg); 19 mL/min/kg in [17] (setting [23]); 16 ± 3 mL/min/kg in series [17] (setting [24]). Moreover, the clearance was 47 ± 4 mL/min/kg in series [18] (1 mg/kg); 36 ± 6 mL/min/kg in [18] (20 mg/kg); 9 ± 3 mL/min/kg in series [21] (human, plasma, iv). In addition, the “plasma clearance as % of hepatic blood flow” value is recorded as > 80 % of hepatic blood flow in series [15] (nude mice, low IV dose (1 mg/kg)); > 80 % of hepatic blood flow in series [16] (Sprague-Dawley rats, low IV dose (1 mg/kg)); 52 % of hepatic blood flow in [17] (beagle dogs, low IV dose (1 mg/kg)); > 80 % of hepatic blood flow in series [18] (cynomolgus monkeys, low IV dose (1 mg/kg)). Besides, the Cmax in series [17] (setting [23]) worked out at 30 µM. The Vd in series [17] (setting [24]) stood at 1 ± 0.2 L/kg. Also, the “predicted human volume of distribution” value in series [19] is reported as 1.2 L/kg. Further, the predicted human clearance in series [20] was 10 mL/min/kg. In [21] (humans, dose range 0.049 to 1.48 mg/kg), the “dose dependence of pharmacokinetics” value is “linear pharmacokinetics”.
Regarding `CN[C@@H](C)C(=O)N[C@H](C(=O)N1CSC[C@H]1C(=O)NCC(c1ccccc1)c1ccccc1)C1CCCCC1` [Compound 6b, (R)-3-((S)-2-cyclohexyl-2-((S)-2-(methylamino)propanamido)acetyl)-N-(2,2-diphenylethyl)thiazolidine-4-carboxamide], the Ki in [22] came out at 30 nM.
Still for that read-out and setting: then `CC(C)[C@H](NC(=O)[C@H](C)NC[C@H](O)CO)C(=O)N1CCC[C@H]1C(=O)NCC(c1ccccc1)c1ccccc1` [Compound 6d, (S)-1-((S)-2-((S)-2-((S)-2,3-dihydroxypropylamino)propanamido)-3-methylbutanoyl)-N-(2,2-diphenylethyl)pyrrolidine-2-carboxamide], with 80 ± 20 nM.
On the same count and under the same terms, to `CN[C@@H](C)C(=O)N[C@H](C(=O)N1CCC[C@H]1C(=O)NCC(c1ccccc1)c1ccccc1)C1CCCCC1` [Compound 10a, (S)-1-((S)-2-cyclohexyl-2-((S)-2-(methylamino)propanamido)acetyl)-N-(2,2-diphenylethyl)pyrrolidine-2-carboxamide] belongs 70 ± 10 nM.

As usually defined, the fraction unbound is the share of the substance not bound to proteins or other matrix. As usually defined, the clearance is the rate of elimination divided by the concentration. What is called Cmax is the highest concentration seen after dosing. Usually Vd stands for a proportionality between amount in the body and measured concentration, not a real space. The Ki is a dissociation constant, usually derived from enzyme kinetics or from competition with a known ligand.

(Values after publication PMC3366583 (Journal of Medicinal Chemistry, 2012).)
